Reference: ChEMBL document CHEMBL4257586, “Polyheteroaryl Oxazole/Pyridine-Based Compounds Selected in Vitro as G-Quadruplex Ligands Inhibit Rock Kinase and Exhibit Antiproliferative Activity” (J Med Chem, 2018)
pIC50: −log10 of the molar value. Active and inactive are the calls of the source. The rule behind the calls is not given here.

Key:
Myotonin-protein kinase = target: T1, Myotonin-protein kinase (Homo sapiens, UniProt Q09013); assay: Inhibition of DMPK (unknown origin) by ATP competition assay
T1 sequence (Q09013 whole entry): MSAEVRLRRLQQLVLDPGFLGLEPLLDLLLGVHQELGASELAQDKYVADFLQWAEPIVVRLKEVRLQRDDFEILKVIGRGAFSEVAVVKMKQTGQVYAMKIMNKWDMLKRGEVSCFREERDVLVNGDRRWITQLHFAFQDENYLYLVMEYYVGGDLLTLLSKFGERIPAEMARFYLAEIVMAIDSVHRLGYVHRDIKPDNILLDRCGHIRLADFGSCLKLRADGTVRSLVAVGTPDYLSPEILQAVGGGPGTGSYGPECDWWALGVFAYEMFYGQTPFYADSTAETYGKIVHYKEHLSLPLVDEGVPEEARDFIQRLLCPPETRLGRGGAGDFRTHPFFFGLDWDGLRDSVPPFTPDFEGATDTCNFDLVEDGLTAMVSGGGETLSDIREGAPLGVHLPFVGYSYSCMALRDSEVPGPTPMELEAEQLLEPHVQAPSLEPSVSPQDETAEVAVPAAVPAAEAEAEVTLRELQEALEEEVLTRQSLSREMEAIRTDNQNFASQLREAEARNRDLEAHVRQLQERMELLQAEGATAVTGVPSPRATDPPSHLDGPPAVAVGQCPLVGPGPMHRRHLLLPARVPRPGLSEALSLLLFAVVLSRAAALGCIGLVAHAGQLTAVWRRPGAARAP
Outline: (§1)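 Recombinant kinases assayed in duplicate by radioactive filter-binding assay with 33P-ATP; no-compound controls run and each plate validated by Z′. IC50 values determined.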

[1] = target: Rho-associated protein kinase 1 (Homo sapiens, UniProt Q13464); assay: Inhibition of ROCK1 (unknown origin) by ATP competition assay; outline: as §1
Chain of Rho-associated protein kinase 1 (Q13464 whole entry): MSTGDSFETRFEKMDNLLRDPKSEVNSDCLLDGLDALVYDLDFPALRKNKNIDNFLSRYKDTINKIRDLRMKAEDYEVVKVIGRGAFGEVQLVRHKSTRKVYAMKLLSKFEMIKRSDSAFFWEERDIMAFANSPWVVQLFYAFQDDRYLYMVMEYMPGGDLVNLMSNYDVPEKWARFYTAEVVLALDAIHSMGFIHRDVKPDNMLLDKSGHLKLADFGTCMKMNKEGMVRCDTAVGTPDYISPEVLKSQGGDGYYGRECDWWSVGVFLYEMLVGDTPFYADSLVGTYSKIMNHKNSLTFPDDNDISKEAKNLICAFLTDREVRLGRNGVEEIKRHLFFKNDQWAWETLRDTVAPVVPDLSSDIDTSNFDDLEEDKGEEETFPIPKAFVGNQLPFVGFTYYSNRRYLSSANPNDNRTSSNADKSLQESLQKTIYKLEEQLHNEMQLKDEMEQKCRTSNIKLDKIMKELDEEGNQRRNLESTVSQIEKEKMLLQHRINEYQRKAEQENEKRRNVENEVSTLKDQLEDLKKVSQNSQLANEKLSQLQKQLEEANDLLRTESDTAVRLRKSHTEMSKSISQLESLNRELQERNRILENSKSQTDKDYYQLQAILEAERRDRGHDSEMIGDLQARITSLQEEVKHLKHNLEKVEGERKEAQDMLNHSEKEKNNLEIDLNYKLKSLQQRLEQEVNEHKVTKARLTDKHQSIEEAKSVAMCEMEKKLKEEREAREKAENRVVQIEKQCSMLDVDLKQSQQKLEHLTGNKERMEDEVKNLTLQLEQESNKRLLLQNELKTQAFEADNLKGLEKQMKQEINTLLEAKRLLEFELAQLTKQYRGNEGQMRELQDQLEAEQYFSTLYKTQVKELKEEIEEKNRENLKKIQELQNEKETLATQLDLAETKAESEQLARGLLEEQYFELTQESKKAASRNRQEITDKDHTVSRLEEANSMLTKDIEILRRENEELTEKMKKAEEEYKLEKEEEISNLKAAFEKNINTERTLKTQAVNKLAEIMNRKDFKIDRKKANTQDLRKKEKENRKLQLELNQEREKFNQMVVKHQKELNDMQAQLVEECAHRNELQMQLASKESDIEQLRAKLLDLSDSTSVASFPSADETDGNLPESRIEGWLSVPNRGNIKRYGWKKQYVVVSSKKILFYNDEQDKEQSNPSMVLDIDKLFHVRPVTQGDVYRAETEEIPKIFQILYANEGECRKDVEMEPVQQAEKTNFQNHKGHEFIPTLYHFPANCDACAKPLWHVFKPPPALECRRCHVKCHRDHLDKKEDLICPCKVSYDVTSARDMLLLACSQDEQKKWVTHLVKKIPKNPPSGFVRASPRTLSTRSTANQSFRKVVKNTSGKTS

Quadruplex DNA [2] = assay: Binding affinity to 22AG G-quadruplex DNA (unknown origin) by fluorescence spectrophotometric analysis; type: nucleic-acid assay
Outline: (§2)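 Fluorescence titration in 10 mM lithium cacodylate pH 7.2 with 100 mM KCl, 1 cm quartz cell. Ligand at 0.5 μM, excited at 330 or 340 nm, with increasing DNA added (22AG, c-Myc or ds26). Emission over 340/350–650 nm plotted against DNA concentration and fitted by Hill equation to give apparent Ka (1:1).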

Homo sapiens [3] = species on record: Homo sapiens; assay: Selectivity index, ratio of IC50 for inhibition of DMPK (unknown origin) to IC50 for inhibition of ROCK2 (unknown origin)
Quadruplex DNA [4] = assay: Binding affinity to 6-FAM labeled human proto-oncogene sequence FMycT G-quadruplex DNA assessed as change in melting temperature at 1 uM in presence of K+ buffer (1 mM KCl, 99 mM LiCl, 10 mM Li cacodylate) by FRET assay; type: nucleic-acid assay
Outline: (§3)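 FRET melting in duplicate. Dual-labelled oligo (6-FAM/TAMRA) at 0.2 μM with ligand at 1 μM, in 10 mM Li cacodylate pH 7.2. Buffer was 10 mM KCl + 90 mM LiCl for F21T and 1 mM KCl + 99 mM LiCl for FMycT. Sample annealed 90 °C 5 min, cooled to 4 °C overnight. Equilibrated 5 min at 25 °C, then ramped 0.5 °C/min to 95 °C. FAM read 492/516 nm, normalized; Tm taken at the fitted inflection point.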

dsDNA [5] = assay: Binding affinity to duplex 26 DNA (unknown origin) assessed as change in melting temperature at 1 uM by FRET; type: nucleic-acid assay
Homo sapiens [6] = species on record: Homo sapiens; assay: Selectivity index, ratio of IC50 for inhibition of ROCK1 (unknown origin) to IC50 for inhibition of ROCK2 (unknown origin)
HeLa [7] = assay: Induction of double stranded DNA breaks in human HeLa cells assessed as gamma-H2Ax phosphorylation at 2 uM after 24 to 48 hrs by Hoechst 33342 staining-based laser confocal microscopy; type: functional, cell-based
[8] = target: T2, Rho-associated protein kinase (Homo sapiens) (UniProt O75116+Q13464); assay: Inhibition of ROCK in human Hela cells assessed as formation of long neurite-like extensions at 2 uM by phalloidin-based immunofluorescence assay; type: cell-based
T2 sequence (O75116 whole entry, looked up): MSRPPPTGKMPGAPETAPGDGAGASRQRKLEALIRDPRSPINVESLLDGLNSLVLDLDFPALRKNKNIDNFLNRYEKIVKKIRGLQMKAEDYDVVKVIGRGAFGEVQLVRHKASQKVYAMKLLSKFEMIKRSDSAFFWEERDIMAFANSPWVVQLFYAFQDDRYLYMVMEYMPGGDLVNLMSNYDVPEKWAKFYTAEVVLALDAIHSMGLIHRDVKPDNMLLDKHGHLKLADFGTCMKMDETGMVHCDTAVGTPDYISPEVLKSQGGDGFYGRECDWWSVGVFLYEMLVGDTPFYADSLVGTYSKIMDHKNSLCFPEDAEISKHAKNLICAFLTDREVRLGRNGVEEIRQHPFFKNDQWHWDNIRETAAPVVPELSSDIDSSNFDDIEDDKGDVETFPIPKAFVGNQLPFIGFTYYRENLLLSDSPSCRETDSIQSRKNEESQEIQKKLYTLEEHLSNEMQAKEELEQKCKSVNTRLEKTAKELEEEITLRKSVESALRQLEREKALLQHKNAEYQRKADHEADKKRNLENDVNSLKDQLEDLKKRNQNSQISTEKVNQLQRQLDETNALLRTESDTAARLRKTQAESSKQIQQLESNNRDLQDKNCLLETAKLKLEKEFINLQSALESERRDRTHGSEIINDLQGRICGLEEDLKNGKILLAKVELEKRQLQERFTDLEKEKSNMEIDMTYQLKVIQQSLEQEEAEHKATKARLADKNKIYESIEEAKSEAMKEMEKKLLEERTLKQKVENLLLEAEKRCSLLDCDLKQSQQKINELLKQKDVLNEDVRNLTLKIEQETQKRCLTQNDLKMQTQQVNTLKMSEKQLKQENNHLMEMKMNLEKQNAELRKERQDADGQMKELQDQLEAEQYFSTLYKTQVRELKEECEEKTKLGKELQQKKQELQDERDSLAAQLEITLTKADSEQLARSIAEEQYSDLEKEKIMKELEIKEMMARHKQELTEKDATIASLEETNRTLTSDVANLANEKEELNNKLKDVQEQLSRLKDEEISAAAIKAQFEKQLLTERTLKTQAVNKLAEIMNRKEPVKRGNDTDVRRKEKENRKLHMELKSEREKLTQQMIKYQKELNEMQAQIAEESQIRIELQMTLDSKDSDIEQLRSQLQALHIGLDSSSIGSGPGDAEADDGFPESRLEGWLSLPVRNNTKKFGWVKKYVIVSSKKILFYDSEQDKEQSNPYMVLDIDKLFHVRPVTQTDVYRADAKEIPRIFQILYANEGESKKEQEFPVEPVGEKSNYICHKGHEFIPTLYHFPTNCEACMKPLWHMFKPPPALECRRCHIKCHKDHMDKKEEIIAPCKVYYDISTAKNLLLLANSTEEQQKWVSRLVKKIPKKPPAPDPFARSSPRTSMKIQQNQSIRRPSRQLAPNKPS
T2 sequence (Q13464 whole entry, looked up): as the sequence (Q13464 whole entry) above
Outline: (§4)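 HeLa cells on glass coverslips treated overnight at 2 μM or with DMSO control, then fixed in 4% formaldehyde for 10 min at 37 °C. Actin stained with phalloidin; α-tubulin or anti-phospho-Tyr focal points also labelled, plus DNA. Imaged by confocal microscopy.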

[9] = target: T3, Rho-associated protein kinase 2 (Homo sapiens, UniProt O75116); assay: Inhibition of ROCK2 (unknown origin) by ATP competition assay; outline: as §1
Target sequence in this assay (O75116 whole entry): as the sequence (O75116 whole entry, looked up) above

Quadruplex DNA [10] = assay: Binding affinity to c-Myc G-quadruplex DNA (unknown origin) by fluorescence spectrophotometric analysis; type: nucleic-acid assay; outline: as §2
Quadruplex DNA [11] = assay: Binding affinity to 6-FAM labeled human telomeric F21T G-quadruplex DNA assessed as change in melting temperature at 1 uM in K+ rich buffer (10 mM KCl, 90 mM LiCl, 10 mM Li cacodylate) by FRET assay; type: nucleic-acid assay; outline: as §3
[12] = target: T2, Rho-associated protein kinase (Homo sapiens); assay: Inhibition of ROCK in human Hela cells assessed as reduction in cell spreading at 2 uM by phalloidin-based immunofluorescence assay; outline: as §4
HeLa [13] = assay: Induction of double stranded DNA breaks in human HeLa cells assessed as gamma-H2Ax phosphorylation at 1 uM after 24 to 48 hrs by Hoechst 33342 staining-based laser confocal microscopy; type: functional, cell-based
HeLa [14] = assay: Cytotoxicity against human HeLa cells assessed as reduction in organization of stress fibers at 1 uM after 24 to 48 hrs by Hoechst 33342 staining-based laser confocal microscopy; type: functional, cell-based
dsDNA [15] = assay: Binding affinity to duplex 26 DNA (unknown origin) by fluorescence spectrophotometric analysis; type: nucleic-acid assay; outline: as §2
[16] = target: T3, Rho-associated protein kinase 2; assay: Inhibition of ROCK2 in human HeLa cells assessed as reduction in MYPT1 phosphorylation at Thr853 at 2 uM after 3 hrs by immunofluorescence assay; type: cell-based
Outline: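 HeLa cells treated 3 h at 2 or 5 μM, with Y-27632 and untreated controls, then formaldehyde-fixed. Phospho-MYPT1 Thr853 or phospho-cofilin Ser3 immunostained with DNA. Confocal 0.5 μm slices plus z-projection, with acquisition settings fixed from the control.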
Target sequence in this assay (O75116 whole entry, looked up): as above

HeLa [17] = assay: Induction of cell cycle arrest in human HeLa cells at 1 uM after 48 hrs by propidium iodide-staining based flow cytometry; type: functional
Outline: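 HeLa cells serum-starved 96 h for synchronization, then released and treated 48 h. Fixed in ice-cold 70% ethanol 1 h, stained with propidium iodide 50 μg/mL plus RNase A 0.2 mg/mL for 15 min at 37 °C, and analyzed by FACS.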

[18] = Drug uptake in human HeLa cell cytoplasm at 2 uM after 17 hrs imaged with 488 nm excitation by intrinsic fluorescence based assay; type: ADME, subcellular
Outline: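 HeLa cells treated 17 h at 2 μM, or 3.3 μM for one analogue. Imaged by confocal microscopy with no added fluorophore, using 488 nm excitation, plus 405 nm excitation for the 3.3 μM treatment. Intrinsic compound fluorescence was compared with cell background near 510 nm.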

A549 = assay: Cytotoxicity against human A549 cells assessed as presence of large vesicles at 1 uM after 24 to 48 hrs by Hoechst 33342 staining-based laser confocal microscopy; type: functional, cell-based

What does the source list for CN(C)CCOc1cc(-c2ncc(-c3cccc(-c4cnco4)n3)o2)nc(-c2ncc(-c3cccc(-c4cnco4)n3)o2)c1?
pIC50 (Myotonin-protein kinase): < 6.00; pIC50 [1]: < 6.00; Activity (Quadruplex DNA [2]): Dose-dependent effect; Ka (Quadruplex DNA [2]): 2.5 ×10⁶ /M; Ratio IC50 (Homo sapiens [3]): > 50; ΔTm (Quadruplex DNA [4]): 3.4 to 6.4 °C; Activity (dsDNA [5]): inactive; Ratio IC50 (Homo sapiens [6]): > 50; Activity (HeLa [7]): inactive; inhibition [8]: Active; pIC50 [9]: 7.70; Activity (Quadruplex DNA [10]): Dose-dependent effect; Ka (Quadruplex DNA [10]): 22 ×10⁶ /M; ΔTm (Quadruplex DNA [11]): 6 to 9 °C; inhibition [12]: Active; Activity (HeLa [13]): inactive; Activity (HeLa [14]): Active; Ka (dsDNA [15]): 1 ×10⁶ /M

Which results are given for c1cc(-c2cnco2)nc(-c2cnc(-c3cccc(-c4cccc(-c5ncc(-c6cccc(-c7cnco7)n6)o5)n4)n3)o2)c1?
inhibition [16]: Active; pIC50 (Myotonin-protein kinase): < 6.00; pIC50 [1]: < 6.00; Activity (Quadruplex DNA [2]): Dose-dependent effect; Ka (Quadruplex DNA [2]): 3.9 ×10⁶ /M; Ratio IC50 (Homo sapiens [3]): 1.4; Activity (HeLa [17]): inactive; Activity (dsDNA [5]): inactive; Drug uptake [18]: Active; Ratio IC50 (Homo sapiens [6]): 1.4; Activity (HeLa [7]): inactive; inhibition [8]: Active; pIC50 [9]: 6.07; Activity (Quadruplex DNA [10]): Dose-dependent effect; Ka (Quadruplex DNA [10]): 16 ×10⁶ /M; ΔTm (Quadruplex DNA [11]): 6 to 9 °C; inhibition [12]: Active; Activity (HeLa [13]): inactive; Activity (HeLa [14]): Active; Ka (dsDNA [15]): 3 ×10⁶ /M; Activity (A549): Active

Which inhibition [16] does the source give for c1cc(-c2cnco2)nc(-c2cnc(-c3cccc(-c4ncc(-c5cccc(-c6cnco6)n5)o4)n3)o2)c1 here?
Its inhibition is “Active”.

And the pIC50 (Myotonin-protein kinase)?
Its pIC50 is less than 6.00.

What about the pIC50 [1] of the same compound?
The pIC50 was less than 6.00.

What about the Activity (Quadruplex DNA [2]) of the same compound?
The Activity was “Dose-dependent effect”.

And the Ka (Quadruplex DNA [2])?
The Ka was 6.7 ×10⁶ /M.

What about the Ratio IC50 (Homo sapiens [3]) of the same compound?
Its Ratio IC50 is greater than 50.

What about the Activity (HeLa [17]) of the same compound?
Its Activity is “inactive”.

And the ΔTm (Quadruplex DNA [4])?
Its ΔTm is 3.4 to 6.4 °C.

What about the Activity (dsDNA [5]) of the same compound?
The Activity was “inactive”.

And the Drug uptake [18]?
The Drug uptake was “Active”.

And the Ratio IC50 (Homo sapiens [6])?
Its Ratio IC50 is greater than 50.

What about the Activity (HeLa [7]) of the same compound?
The Activity was “inactive”.

What about the inhibition [8] of the same compound?
Its inhibition is “Active”.

What about the pIC50 [9] of the same compound?
The pIC50 was 7.54.

And the Activity (Quadruplex DNA [10])?
Its Activity is “Dose-dependent effect”.

What about the Ka (Quadruplex DNA [10]) of the same compound?
The Ka was 19 ×10⁶ /M.

And the ΔTm (Quadruplex DNA [11])?
The ΔTm was 6 to 9 °C.

And the inhibition [12]?
Its inhibition is “Active”.

And the Activity (HeLa [13])?
The Activity was “inactive”.

And the Activity (HeLa [14])?
Its Activity is “Active”.

What about the Ka (dsDNA [15]) of the same compound?
Its Ka is 0.9 ×10⁶ /M.

What about the Activity (A549) of the same compound?
The Activity was “Active”.
